Measured values as given in ChEMBL document CHEMBL2016470, “Quinolinyl- and phenantridinyl-acetamides as bradykinin B1 receptor antagonists” (Bioorg Med Chem Lett, 2012).
Activity calls are given as the source filed them. No cut-off for these calls is given here.

Assays:
B1 bradykinin receptor [1] = target: T1, B1 bradykinin receptor (Homo sapiens, UniProt P46663); test: Binding affinity to human bradykinin B1 receptor
T1 sequence (P46663 whole entry): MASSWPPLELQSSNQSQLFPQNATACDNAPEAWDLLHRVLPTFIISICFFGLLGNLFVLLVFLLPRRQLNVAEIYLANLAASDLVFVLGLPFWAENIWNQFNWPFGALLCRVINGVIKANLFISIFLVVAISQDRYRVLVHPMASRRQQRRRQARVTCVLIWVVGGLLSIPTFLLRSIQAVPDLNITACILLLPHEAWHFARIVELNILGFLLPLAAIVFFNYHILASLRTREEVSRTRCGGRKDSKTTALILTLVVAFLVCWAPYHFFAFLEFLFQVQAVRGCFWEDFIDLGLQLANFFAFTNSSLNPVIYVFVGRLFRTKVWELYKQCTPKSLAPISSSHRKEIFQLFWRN

Liver microsomes [2] = test: Intrinsic clearance in human liver microsomes assessed per gram of liver at 2.5 uM after 20 mins; format: ADME, Microsome
Liver microsomes [3] = test: Intrinsic clearance in rat liver microsomes assessed per gram of liver at 2.5 uM after 20 mins; format: ADME, Microsome
B1 bradykinin receptor [4] = target: T2, B1 bradykinin receptor (Rattus norvegicus, UniProt P97583); test: Antagonist activity at rat bradykinin B1 receptor; format: functional
T2 sequence (P97583 whole entry): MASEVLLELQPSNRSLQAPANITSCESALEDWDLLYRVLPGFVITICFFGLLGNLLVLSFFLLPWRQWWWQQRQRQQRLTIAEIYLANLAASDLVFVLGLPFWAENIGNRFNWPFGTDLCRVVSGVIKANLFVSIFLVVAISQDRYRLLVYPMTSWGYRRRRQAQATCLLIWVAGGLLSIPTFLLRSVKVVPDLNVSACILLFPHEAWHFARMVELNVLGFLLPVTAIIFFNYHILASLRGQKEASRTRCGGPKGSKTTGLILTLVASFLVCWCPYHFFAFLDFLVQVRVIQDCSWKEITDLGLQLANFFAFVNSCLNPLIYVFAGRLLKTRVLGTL

Rattus norvegicus [5] = test: Antiinflammatory activity in Wistar rat pain model assessed as inhibition of DABK-induced paw oedema at 1 mg/kg, po administered 30 mins before DABK challenge measured by plethysometric analysis; format: functional
In short: (§1)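 Male Wistar rats, 120–150 g, LPS-pretreated; oral dosing in 5% (v/v) Tween 80 in saline before DABK injection. Paw volume by plethysmometer at 0, 10, 20, 30 min post-DABK; maximum edema volume taken. Percent inhibition from treated group means versus simultaneous vehicle means; ANOVA with Dunnett's test versus vehicle.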

Rattus norvegicus [6] = test: Antiinflammatory activity in Wistar rat pain model assessed as inhibition of DABK-induced paw oedema at 3 mg/kg, po administered 30 mins before DABK challenge measured by plethysometric analysis; format: functional; in short: as §1
Rattus norvegicus [7] = test: Antiinflammatory activity in Wistar rat pain model assessed as inhibition of DABK-induced paw oedema at 10 mg/kg, po administered 30 mins before DABK challenge measured by plethysometric analysis; format: functional; in short: as §1
Rattus norvegicus [8] = test: Antihyperalgesic activity in Sprague-Dawley rat assessed as decrease in CFA-induced joint pain at 1 to 3 mg/kg, po administered 3 days post CFA challenge; format: functional, organism-based
In short: (§2)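 Knee monoarthritis induced by intra-articular CFA (0.1 ml); joint pain read as hind-limb weight-bearing deficit on an incapacitance tester (difference between un-injected and injected limbs as % of total hind-limb weight). Rats with post-CFA baseline 20–60% enrolled and randomized to equalize baselines; oral dosing on Day 3 post-CFA in 5% Tween 80 in saline; readings pre-dose and 0.5, 1, 2, 3, 4 h post-dose; change from baseline at maximum effect.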

Rattus norvegicus [9] = test: Antiinflammatory activity in Wistar rat pain model assessed as inhibition of DABK-induced paw oedema at 0.3 mg/kg, po administered 60 mins before DABK challenge; format: functional; in short: as §1
Rattus norvegicus [10] = test: Antiinflammatory activity in Wistar rat pain model assessed as inhibition of DABK-induced paw oedema at 1 mg/kg, po administered 60 mins before DABK challenge; format: functional; in short: as §1
Rattus norvegicus [11] = test: Antiinflammatory activity in Wistar rat pain model assessed as inhibition of DABK-induced paw oedema at 3 mg/kg, po administered 60 mins before DABK challenge; format: functional; details: read-out: INH; in short: as §1
[12] = target: T3, B2 bradykinin receptor (Homo sapiens) (UniProt P30411); test: Antagonist activity at human bradykinin B2 receptor at 1 uM; format: functional; parameters: scale not given: the % may be the effect or the level left
T3 sequence (whole entry): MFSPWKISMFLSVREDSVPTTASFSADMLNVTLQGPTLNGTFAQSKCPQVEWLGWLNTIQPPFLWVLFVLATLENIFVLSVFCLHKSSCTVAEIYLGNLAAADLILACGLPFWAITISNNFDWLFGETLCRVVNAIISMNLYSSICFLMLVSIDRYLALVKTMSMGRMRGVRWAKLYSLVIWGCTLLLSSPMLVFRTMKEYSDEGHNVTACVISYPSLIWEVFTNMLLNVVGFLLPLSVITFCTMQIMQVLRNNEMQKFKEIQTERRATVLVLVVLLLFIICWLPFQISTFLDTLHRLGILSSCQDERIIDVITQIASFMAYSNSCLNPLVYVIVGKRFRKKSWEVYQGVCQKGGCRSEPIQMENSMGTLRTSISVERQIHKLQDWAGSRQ

Rattus norvegicus [13] = test: Antiinflammatory activity in Wistar rat pain model assessed as inhibition of DABK-induced paw oedema at 0.03 mg/kg, po administered 120 mins before DABK challenge measured by plethysometric analysis; format: functional; in short: as §1
Rattus norvegicus [14] = test: Antiinflammatory activity in Wistar rat pain model assessed as inhibition of DABK-induced paw oedema at 0.1 mg/kg, po administered 120 mins before DABK challenge measured by plethysometric analysis; format: functional; in short: as §1
Rattus norvegicus [15] = test: Antiinflammatory activity in Wistar rat pain model assessed as inhibition of DABK-induced paw oedema at 0.3 mg/kg, po administered 120 mins before DABK challenge measured by plethysometric analysis; format: functional; in short: as §1
Rattus norvegicus [16] = test: Antiinflammatory activity in po dosed Wistar rat pain model assessed as inhibition of DABK-induced paw oedema administered 120 mins before DABK challenge measured by plethysometric analysis; format: functional, organism-based; in short: as §1
Rattus norvegicus [17] = test: Antihyperalgesic activity in po dosed Sprague-Dawley rat assessed as decrease in CFA-induced joint pain administered 3 days post CFA challenge; format: functional, organism-based; in short: as §2

| Ki (B1 bradykinin receptor [1]) [nM] | CLint (Liver microsomes [2]) [mL/min/g] | CLint (Liver microsomes [3]) [mL/min/g] | IC50 (B1 bradykinin receptor [4]) [nM] | SMILES | further results |
| --- | --- | --- | --- | --- | --- |
| 1.2 | 5.5 | 1.6 | 45 | O=C(CC1c2cc(F)ccc2-c2ccccc2N1S(=O)(=O)c1ccc(Cl)c(Cl)c1)NCCc1ccc(C2=NCCN2)cc1 (centres undefined) | – |
| 1400 | – | – | – | O=C(CC1C(=O)Nc2ccccc2N1S(=O)(=O)c1ccc(Cl)c(Cl)c1)Nc1ccccc1 (centres undefined) | – |
| – | – | – | – | COc1ccc2cc(S(=O)(=O)N[C@H](CC(=O)N[C@H](Cc3ccc(CN4[C@H](C)CCC[C@@H]4C)cc3)C(=O)N(C)C(C)C)c3ccc4c(c3)OCO4)ccc2c1 | inhibition in vivo at 1 mg/kg (Rattus norvegicus [5]): 6%; inhibition in vivo at 3 mg/kg (Rattus norvegicus [6]): 16%; inhibition in vivo at 10 mg/kg (Rattus norvegicus [7]): 30%; Activity (Rattus norvegicus [8]): Active |
| 480 | – | – | – | O=C(CC1COc2ccccc2N1S(=O)(=O)c1ccc(Cl)c(Cl)c1)NCCc1ccc(C2=NCCN2)cc1 (centres undefined) | – |
| 2.2 | 4.2 | 1.9 | – | O=C(CC1c2ccccc2CCN1S(=O)(=O)c1ccc(Cl)c(Cl)c1)NCCc1ccc(C2=NCCN2)cc1 (centres undefined) | – |
| 138 | – | – | – | O=C(CC1c2ccccc2CCN1S(=O)(=O)c1ccc(Cl)c(Cl)c1)Nc1ccc(N2CCC(N3CCCCC3)CC2)cc1 (centres undefined) | – |
| 2.9 | 16.4 | 2.7 | 21 | Cc1cc(C)c(S(=O)(=O)N2c3ccccc3-c3ccccc3C2CC(=O)NCCc2ccc(C3=NCCN3)cc2)cc1C (centres undefined) | – |
| 166 | 16.8 | 7.4 | – | O=C(CC1CCc2ccccc2N1S(=O)(=O)c1ccc(Cl)c(Cl)c1)NCCN1CCN(c2ccncc2)CC1 (centres undefined) | – |
| 4.7 | 12.9 | 1.5 | 52 | Cc1ccc(S(=O)(=O)N2c3ccccc3-c3ccccc3C2CC(=O)NCCc2ccc(C3=NCCN3)cc2)cc1 (centres undefined) | – |
| 3.8 | 13.1 | 2.4 | – | O=C(CC1c2ccccc2CCN1S(=O)(=O)c1ccc(Cl)c(Cl)c1)N1CCC(Cc2ccc(C3=NCCN3)cc2)CC1 (centres undefined) | – |
| 628 | – | – | – | O=C(CC1CCc2ccccc2N1S(=O)(=O)c1ccc(Cl)c(Cl)c1)Nc1ccc(N2CCC(N3CCCCC3)CC2)cc1 (centres undefined) | – |
| 1 | 12.5 | 1.1 | – | O=C(CC1c2ccccc2CCN1S(=O)(=O)c1ccc(Cl)c(Cl)c1)N[C@H]1CC[C@H](CCC2=NCCN2)CC1 (some centres undefined) | – |
| 15.5 | 14.5 | 4.8 | 81 | COc1ccc(S(=O)(=O)N2c3ccccc3-c3ccccc3C2CC(=O)NCCc2ccc(C3=NCCN3)cc2)cc1 (centres undefined) | – |
| 481 | – | – | – | O=C(CC1Cc2ccccc2CN1S(=O)(=O)c1ccc(Cl)c(Cl)c1)NCCc1ccc(C2=NCCN2)cc1 (centres undefined) | – |
| – | – | – | – | O=C(O)Cc1ccccc1Nc1c(Cl)cccc1Cl [DICLOFENAC] | inhibition in vivo at 0.3 mg/kg (Rattus norvegicus [9]): 23%; inhibition in vivo at 1 mg/kg (Rattus norvegicus [10]): 24%; inhibition in vivo at 3 mg/kg (Rattus norvegicus [11]): 35%; Activity (Rattus norvegicus [8]): Active |
| 4.3 | 9 | 0.6 | – | O=C(CC1CCc2ccccc2N1S(=O)(=O)c1ccc(Cl)c(Cl)c1)N[C@H]1CC[C@H](CCC2=NCCN2)CC1 (some centres undefined) | – |
| 8.9 | 1.1 | 1.8 | 43 | COc1cccc2c1-c1ccccc1N(S(=O)(=O)c1ccc(Cl)c(Cl)c1)C2CC(=O)N[C@H]1CC[C@H](CCN2CCCC2)CC1 (some centres undefined) | Activity [12]: 5.8%; inhibition in vivo at 0.03 mg/kg (Rattus norvegicus [13]): 19%; inhibition in vivo at 0.1 mg/kg (Rattus norvegicus [14]): 27%; inhibition in vivo at 0.3 mg/kg (Rattus norvegicus [15]): 54%; inhibition (Rattus norvegicus [16]): Dose-dependent effect; Activity (Rattus norvegicus [17]): Dose-dependent effect |
| 1.7 | 1 | 2.6 | 21 | COc1cccc2c1-c1ccccc1N(S(=O)(=O)c1ccc(Cl)c(Cl)c1)C2CC(=O)NCCc1ccc(C2=NCCN2)cc1 (centres undefined) | – |
| 3.1 | 9.8 | 2.5 | 28 | O=C(CC1c2ccccc2-c2ccccc2N1S(=O)(=O)c1ccc(Cl)c(Cl)c1)NCCc1ccc(C2=NCCN2)cc1 (centres undefined) | – |
| 6.3 | 7.1 | 2.6 | – | O=C(CC1CCc2ccccc2N1S(=O)(=O)c1ccc(Cl)c(Cl)c1)NCCc1ccc(C2=NCCN2)cc1 (centres undefined) | – |
| 9.1 | 8 | 3.9 | 42 | O=C(CC1c2cc(F)cc(F)c2-c2ccccc2N1S(=O)(=O)c1ccc(Cl)c(Cl)c1)NCCc1ccc(C2=NCCN2)cc1 (centres undefined) | – |
